Blank lines part the entries; values can stand above or below the compound they belong to.
What was measured:
HT-29 [1] = assay: Antiproliferative activity against human HT-29 cells after 2 days by MTT assay; type: functional, cell-based; details: HT-29, 48 h
How it was run: (§1)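 Cells (5×10^3 per well) in DMEM with 10% FBS, glucose, glutamine and antibiotics were exposed to serial dilutions (stocks in DMSO) for 2 days at 37 °C, 5% CO2. MTT was added for 3 h, formazan was dissolved in DMSO and absorbance read at 490 nm. Viability was taken as % of untreated cells. IC50 was read graphically from three independent experiments.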

MCF7 = assay: Antiproliferative activity against human MCF7 cells after 2 days by MTT assay; type: functional, cell-based; details: MCF7, 48 h; how it was run: as §1
HeLa = assay: Antiproliferative activity against human HeLa cells after 2 days by MTT assay; type: functional, cell-based; details: 48 h; how it was run: as §1
HEK293 = assay: Antiproliferative activity against human HEK293 cells after 2 days by MTT assay; type: cell-based; details: HEK293, 48 h; how it was run: as §1
HT-29 [2] = assay: Induction of apoptosis in human HT-29 cells assessed as viable cells at 5 nM after 48 hrs by Annexin V-FITC staining-based flow cytometric analysis (reference value: 82 +/- 1%); type: functional; details: HT-29, 48 h, read-out: Activity
HT-29 [3] = assay: Induction of apoptosis in human HT-29 cells assessed as apoptotic cells at 5 nM after 48 hrs by Annexin V-FITC staining-based flow cytometric analysis (reference value: 13 +/- 3%); type: functional
HT-29 [4] = assay: Induction of apoptosis in human HT-29 cells assessed as necrotic cells at 5 nM after 48 hrs by Annexin V-FITC staining-based flow cytometric analysis (reference value: 2 +/- 6%); type: functional
HT-29 [5] = assay: Effect on c-MYC gene expression in human HT-29 cells assessed as c-MYC level at 5 nM after 48 hrs by RT-qPCR analysis; type: functional
How it was run: (§2)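 HT-29 cells at 70–80% confluence were seeded at 1.5×10^5 per well and left 24 h, then treated 48 h, with DMSO as control. Total RNA was extracted and VEGF-A, c-Myc and hTERT were quantified by TaqMan qPCR, normalized to β-actin and to living cell number. Results are % expression versus control, at least three measurements.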

HT-29 [6] = assay: Effect on hTERT gene expression in human HT-29 cells assessed as hTERT level at 5 nM after 48 hrs by RT-qPCR analysis; type: functional; how it was run: as §2
HT-29 [7] = assay: Effect on VEGF gene expression in human HT-29 cells assessed as VEGF level at 5 nM after 48 hrs by RT-qPCR analysis; type: functional; how it was run: as §2
HT-29 [8] = assay: Effect on c-MYC protein expression in human HT-29 cells assessed as c-MYC level at 5 nM after 48 hrs by ELISA; type: functional
How it was run: (§3)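 HT-29 cells (1.5×10^5 per well, 24 h pre-culture) were treated 48 h and washed in PBS. They were lysed in Tris pH 7.4 buffer with detergents, phosphatase inhibitors, PMSF and protease inhibitors. Lysates were adjusted to 200 µg/mL protein (Bradford) and total c-Myc or VEGFR-2 was measured by sandwich ELISA kit. Values are % of DMSO control, ≥3 measurements.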

HT-29 [9] = assay: Effect on VEGFR2 protein expression in human HT-29 cells assessed as VEGFR2 level at 5 nM after 48 hrs by ELISA; type: functional; how it was run: as §3
HT-29 [10] = assay: Effect on VEGF protein expression in human HT-29 cells assessed as secreted VEGF level in culture media at 5 nM after 48 hrs by ELISA
HT-29 [11] = assay: Induction of apoptosis in human HT-29 cells assessed as viable cells at 1000 nM after 48 hrs by Annexin V-FITC staining-based flow cytometric analysis (reference value: 82 +/- 1%); type: functional; details: HT-29, 48 h, read-out: Activity
HT-29 [12] = assay: Induction of apoptosis in human HT-29 cells assessed as apoptotic cells at 1000 nM after 48 hrs by Annexin V-FITC staining-based flow cytometric analysis (reference value: 13 +/- 3%); type: functional
HT-29 [13] = assay: Induction of apoptosis in human HT-29 cells assessed as necrotic cells at 1000 nM after 48 hrs by Annexin V-FITC staining-based flow cytometric analysis (reference value: 2 +/- 6%); type: functional
HT-29 [14] = assay: Induction of apoptosis in human HT-29 cells assessed as viable cells at 25 nM after 48 hrs by Annexin V-FITC staining-based flow cytometric analysis (reference value: 82 +/- 1%); type: functional; details: HT-29, 48 h, read-out: Activity
HT-29 [15] = assay: Induction of apoptosis in human HT-29 cells assessed as apoptotic cells at 25 nM after 48 hrs by Annexin V-FITC staining-based flow cytometric analysis (reference value: 13 +/- 3%); type: functional
HT-29 [16] = assay: Induction of apoptosis in human HT-29 cells assessed as necrotic cells at 25 nM after 48 hrs by Annexin V-FITC staining-based flow cytometric analysis (reference value: 2 +/- 6%); type: functional
HT-29 [17] = assay: Induction of apoptosis in human HT-29 cells assessed as viable cells at 20 nM after 48 hrs by Annexin V-FITC staining-based flow cytometric analysis (reference value: 82 +/- 1%); type: functional; details: HT-29, 48 h, read-out: Activity
HT-29 [18] = assay: Induction of apoptosis in human HT-29 cells assessed as apoptotic cells at 20 nM after 48 hrs by Annexin V-FITC staining-based flow cytometric analysis (reference value: 13 +/- 3%); type: functional
HT-29 [19] = assay: Induction of apoptosis in human HT-29 cells assessed as necrotic cells at 20 nM after 48 hrs by Annexin V-FITC staining-based flow cytometric analysis (reference value: 2 +/- 6%); type: functional
HT-29 [20] = assay: Induction of apoptosis in human HT-29 cells assessed as viable cells at 15 nM after 48 hrs by Annexin V-FITC staining-based flow cytometric analysis (reference value: 82 +/- 1%); type: functional; details: HT-29, 48 h, read-out: Activity
HT-29 [21] = assay: Induction of apoptosis in human HT-29 cells assessed as apoptotic cells at 15 nM after 48 hrs by Annexin V-FITC staining-based flow cytometric analysis (reference value: 13 +/- 3%); type: functional
HT-29 [22] = assay: Induction of apoptosis in human HT-29 cells assessed as necrotic cells at 15 nM after 48 hrs by Annexin V-FITC staining-based flow cytometric analysis (reference value: 2 +/- 6%); type: functional
HT-29 [23] = assay: Effect on c-MYC gene expression in human HT-29 cells assessed as c-MYC level at 15 nM after 48 hrs by RT-qPCR analysis; type: functional; how it was run: as §2
HT-29 [24] = assay: Effect on hTERT gene expression in human HT-29 cells assessed as hTERT level at 15 nM after 48 hrs by RT-qPCR analysis; type: functional; how it was run: as §2
HT-29 [25] = assay: Effect on VEGF gene expression in human HT-29 cells assessed as VEGF level at 15 nM after 48 hrs by RT-qPCR analysis; type: functional; how it was run: as §2
HT-29 [26] = assay: Effect on c-MYC protein expression in human HT-29 cells assessed as c-MYC level at 15 nM after 48 hrs by ELISA; type: functional; how it was run: as §3
HT-29 [27] = assay: Effect on VEGFR2 protein expression in human HT-29 cells assessed as VEGFR2 level at 15 nM after 48 hrs by ELISA; type: functional; how it was run: as §3
HT-29 [28] = assay: Effect on VEGF protein expression in human HT-29 cells assessed as secreted VEGF level in culture media at 15 nM after 48 hrs by ELISA

SMILES: COc1ccc(NC(=O)N[C@H]2CCc3cc(OC)c(OC)c(OC)c3-c3ccc(OC)c(=O)cc32)cc1
IC50 (HT-29 [1]): 4 nM | IC50 (MCF7): 13 nM | IC50 (HeLa): 6.5 nM | IC50 (HEK293): 14 nM | viability at 0.005 µM (HT-29 [2]): 64% | Activity (HT-29 [3]): 35% | Activity (HT-29 [4]): 1% | Activity (HT-29 [5]): 55% | Activity (HT-29 [6]): 91% | Activity (HT-29 [7]): 70% | Activity (HT-29 [8]): 61% | Activity (HT-29 [9]): 95% | Activity (HT-29 [10]): 44%

SMILES: COc1cc2c(c(OC)c1OC)-c1ccc(OC)c(=O)cc1[C@@H](NC(=O)Nc1ccc(F)cc1Cl)CC2
IC50 (HT-29 [1]): 1.75 nM | IC50 (MCF7): 1.2 nM | IC50 (HeLa): 5 nM | IC50 (HEK293): 1.7 nM | viability at 0.005 µM (HT-29 [2]): 46% | Activity (HT-29 [3]): 53% | Activity (HT-29 [4]): 1% | Activity (HT-29 [5]): 58% | Activity (HT-29 [6]): 80% | Activity (HT-29 [7]): 64% | Activity (HT-29 [8]): 104% | Activity (HT-29 [9]): 15% | Activity (HT-29 [10]): 67%

SMILES: COc1cc2c(c(OC)c1OC)-c1ccc(OC)c(=O)cc1[C@@H](NC(=O)Nc1ccccc1C)CC2
IC50 (HT-29 [1]): 26 nM | IC50 (MCF7): 119 nM | IC50 (HeLa): 32 nM | IC50 (HEK293): 44 nM | viability at 0.025 µM (HT-29 [14]): 64% | Activity (HT-29 [15]): 34% | Activity (HT-29 [16]): 2%

SMILES: COc1cc2c(c(OC)c1OC)-c1ccc(OC)c(=O)cc1[C@@H](NC(=O)Nc1cc(C(F)(F)F)cc(C(F)(F)F)c1)CC2
IC50 (HT-29 [1]): 2600 nM | IC50 (MCF7): 1800 nM | IC50 (HeLa): 1700 nM | IC50 (HEK293): 1500 nM | viability at 0.02 µM (HT-29 [17]): 96% | Activity (HT-29 [18]): 4% | Activity (HT-29 [19]): 1%

More lines, main results first:

IC50 (HT-29 [1]): 1200 nM | IC50 (MCF7): 1200 nM | IC50 (HeLa): 1400 nM
SMILES: COc1ccccc1NC(=O)N[C@H]1CCc2cc(OC)c(OC)c(OC)c2-c2ccc(OC)c(=O)cc21
IC50 (HEK293): 1200 nM | viability at 1 µM (HT-29 [11]): 55% | Activity (HT-29 [12]): 44% | Activity (HT-29 [13]): 1%

IC50 (HT-29 [1]): 5 nM | IC50 (MCF7): 10 nM | IC50 (HeLa): 10 nM
SMILES: COc1cc2c(c(OC)c1OC)-c1ccc(OC)c(=O)cc1[C@@H](NC(=O)Nc1ccc(F)cc1)CC2
IC50 (HEK293): 13 nM | viability at 0.005 µM (HT-29 [2]): 51% | Activity (HT-29 [3]): 47% | Activity (HT-29 [4]): 2% | Activity (HT-29 [5]): 52% | Activity (HT-29 [6]): 70% | Activity (HT-29 [7]): 59% | Activity (HT-29 [8]): 105% | Activity (HT-29 [9]): 63% | Activity (HT-29 [10]): 55%

IC50 (HT-29 [1]): 4.3 nM | IC50 (MCF7): 370 nM | IC50 (HeLa): 8 nM
SMILES: COc1cc2c(c(OC)c1OC)-c1ccc(OC)c(=O)cc1[C@@H](NC(=O)Nc1cccc(Cl)c1)CC2
IC50 (HEK293): 4.6 nM | viability at 0.005 µM (HT-29 [2]): 62% | Activity (HT-29 [3]): 37% | Activity (HT-29 [4]): 1% | Activity (HT-29 [5]): 104% | Activity (HT-29 [6]): 90% | Activity (HT-29 [7]): 95% | Activity (HT-29 [8]): 87% | Activity (HT-29 [9]): 15% | Activity (HT-29 [10]): 114%

IC50 (HT-29 [1]): 14 nM | IC50 (MCF7): 10 nM | IC50 (HeLa): 21 nM
SMILES: COc1cc2c(c(OC)c1OC)-c1ccc(OC)c(=O)cc1[C@@H](NC(=O)Nc1ccc(F)cc1C)CC2
IC50 (HEK293): 65 nM | viability at 0.015 µM (HT-29 [20]): 73% | Activity (HT-29 [21]): 26% | Activity (HT-29 [22]): 1% | Activity (HT-29 [23]): 65% | Activity (HT-29 [24]): 68% | Activity (HT-29 [25]): 63% | Activity (HT-29 [26]): 110% | Activity (HT-29 [27]): 62% | Activity (HT-29 [28]): 90%

IC50 (HT-29 [1]): 25 nM | IC50 (MCF7): 42 nM | IC50 (HeLa): 18 nM
SMILES: COc1cc2c(c(OC)c1OC)-c1ccc(OC)c(=O)cc1[C@@H](NC(=O)Nc1c(F)cccc1F)CC2
IC50 (HEK293): 46 nM | viability at 0.015 µM (HT-29 [20]): 87% | Activity (HT-29 [21]): 12% | Activity (HT-29 [22]): 1% | Activity (HT-29 [23]): 88% | Activity (HT-29 [24]): 36% | Activity (HT-29 [25]): 38% | Activity (HT-29 [26]): 42% | Activity (HT-29 [27]): 35% | Activity (HT-29 [28]): 11%
